ChEMBL document CHEMBL1157725 (Bioorg Med Chem, 2010)
The source made the active and inactive calls. The calls are words filed in the database; no cut-off is given here.

Legend:
MCF7 = assay: Antiproliferative activity against human MCF7 cells after 24 hrs by SRB assay; format: functional, cell-based; conditions: MCF7, 24 h
Procedure, shortened: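 MCF-7 cells are grown for 24 h with or without drug, then for a further 48 h. Total cell protein is measured by sulforhodamine B staining, and the IC₅₀ is derived from it.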

[1] = Inhibition of tubulin polymerization by turbidimetry
Procedure, shortened: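 Tubulin at 10 µM (1.0 mg/mL). Polymerization followed turbidimetrically at 350 nm in temperature-controlled spectrophotometers.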

[2] = Inhibition of tubulin in rat A10 cells assessed as induction of cellular microtubule disassembly after 18 hrs by indirect immunofluorescence technique; format: cell-based; conditions: A10, 18 h
Procedure, shortened: (§1)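 A-10 cells plated on glass coverslips and treated with compound at varying concentrations for 18 h. After fixation, microtubules immunostained with a β-tubulin antibody (indirect immunofluorescence) and nuclei stained with DAPI. Read by fluorescence microscopy. Percentage of cellular microtubule loss estimated visually across the concentration range.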

[3] = Displacement of [3H]colchicine from tubulin at 50 uM by turbidimetry; conditions: in the assay text read “by DEAE-cellulose filter method” for “by turbidimetry”
Procedure, shortened: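 Binding of [³H]colchicine to tubulin (1.0 µM, 0.1 mg/mL) is measured by the DEAE-cellulose filter method. The radioligand is at 5.0 µM and test agents at 5 or 50 µM. Each is run in triplicate.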

A10 = assay: Inhibition of tubulin in rat A10 cells assessed as disappearance of microtubule network at 20 uM after 18 hrs by fluorescence microscopy; format: cell-based; procedure, shortened: as §1
[4] = Displacement of [3H]colchicine from tubulin at 5 uM by DEAE-cellulose filter method

Row | IC50 (MCF7) | IC50 [1] | EC50 [2] | inhibition [3] | inhibition [4] | SMILES | Activity (A10)
1 | > 2500 nM | > 40000 nM | > 15000 nM |  |  | COc1ccc(C(=O)/C=C/c2cc(OC)c(OC)c(OC)c2)cc1B(O)O | 
2 | 110 nM | 2600 nM | 980 nM | 101% | 88% | COc1ccc(/C=C/C(=O)c2cc(OC)c(OC)c(OC)c2)cc1O | Active

Row | SMILES | IC50 (MCF7) | IC50 [1] | EC50 [2] | inhibition [3] | inhibition [4] | Activity (A10)
3 | COc1ccc(C(=O)/C=C/c2cc(OC)c(OC)c(OC)c2)cc1O | > 2500 nM | > 40000 nM | 18000 nM |  |  | 
